Test results as given in ChEMBL document CHEMBL1687913, “Structure-activity relationship, conformational and biological studies of temporin L analogues” (J Med Chem, 2011).
Converted amounts (≈) assume the structure as drawn. Where a SMILES comes first, the peptide text is derived from it.

Columns and labels:
Staphylococcus capitis = assay: Antibacterial activity against Staphylococcus capitis after 18 to 20 hrs by microbroth dilution method; assay type: functional
How it was run: (§1)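 CLSI microbroth dilution, adapted. Mid-log bacteria, 2 × 10^6 CFU/mL in Mueller-Hinton broth, mixed 1:1 with MH broth holding peptide in serial 2-fold dilutions in 20% ethanol (0.75-48 μM). Incubated 18-20 h at 37 °C; growth read as A600. MIC is the lowest concentration giving 100% growth inhibition.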

[1] = Toxicity in human erythrocytes assessed as hemolysis at 12 uM after 40 mins; assay type: cell-based, Erythrocyte; conditions: read-out: Activity
How it was run: (§2)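 Human red blood cells suspended in 0.9% (w/v) NaCl and incubated 40 min at 37 °C with gentle mixing with serial 2-fold peptide dilutions (peptide predissolved in 20% ethanol). Spun 5 min at 900g; supernatant read at 415 nm. Cells lysed in distilled water set the 100% lysis reference.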

[2] = test system: Staphylococcus epidermidis; assay: Antibacterial activity against Staphylococcus epidermidis ATCC 12228 after 18 to 20 hrs by microbroth dilution method; assay type: functional; how it was run: as §1
Streptococcus pyogenes = assay: Antibacterial activity against Streptococcus pyogenes ATCC 21547 after 18 to 20 hrs by microbroth dilution method; assay type: functional; how it was run: as §1
[3] = test system: Schizosaccharomyces pombe; assay: Antifungal activity against Schizosaccharomyces pombe after 18 to 20 hrs by microbroth dilution method; assay type: functional
How it was run: (§3)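 Yeasts tested by adapted CLSI microbroth dilution in Winge medium. Peptide given in serial 2-fold dilutions (0.75-48 μM, made in 20% ethanol). Incubation 18-20 h at 30 °C, read at A600. MIC taken as the concentration giving complete (100%) growth inhibition.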

Saccharomyces cerevisiae = assay: Antifungal activity against Saccharomyces cerevisiae after 18 to 20 hrs by microbroth dilution method; assay type: functional; how it was run: as §3
Staphylococcus aureus [4] = assay: Antibacterial activity against Staphylococcus aureus Cowan I after 18 to 20 hrs by microbroth dilution method; assay type: functional; how it was run: as §1
Acinetobacter junii = assay: Antibacterial activity against […] Acinetobacter junii RT-4 after 18 to 20 hrs by microbroth dilution method; assay type: functional; how it was run: as §1
Pseudomonas syringae = assay: Antibacterial activity against Pseudomonas syringae pv tobaci after 18 to 20 hrs by microbroth dilution method; assay type: functional; how it was run: as §1
Escherichia coli [5] = assay: Antibacterial activity against Escherichia coli D21 after 18 to 20 hrs by microbroth dilution method; assay type: functional; how it was run: as §1
[6] = Toxicity in human erythrocytes assessed as hemolysis at 1.5 uM after 40 mins; assay type: cell-based, Erythrocyte; conditions: read-out: Activity; how it was run: as §2
Pseudomonas aeruginosa [7] = assay: Antibacterial activity against Pseudomonas aeruginosa ATCC 15692 after 18 to 20 hrs by microbroth dilution method; assay type: functional; how it was run: as §1
Acinetobacter baumannii = assay: Antibacterial activity against Acinetobacter baumannii ATCC 19606 after 18 to 20 hrs by microbroth dilution method; assay type: functional; how it was run: as §1
[8] = test system: Yersinia pseudotuberculosis; assay: Antibacterial activity against Yersinia pseudotuberculosis YPIII after 18 to 20 hrs by microbroth dilution method; assay type: functional
How it was run: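 Broth microdilution adapted from CLSI. Mid-log bacteria at 2 × 10^6 CFU/mL in Mueller-Hinton broth were mixed 1:1 with MH broth containing peptide in serial 2-fold dilutions (peptide in 20% ethanol), 0.75-48 μM. Plates were incubated 18-20 h at 37 °C and growth was read as A600. MIC is the concentration giving 100% growth inhibition.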

Pseudomonas aeruginosa [9] = assay: Antibacterial activity against Pseudomonas aeruginosa ATCC 27853 after 18 to 20 hrs by microbroth dilution method; assay type: functional; how it was run: as §1
Priestia megaterium = assay: Antibacterial activity against Bacillus megaterium Bm11 after 18 to 20 hrs by microbroth dilution method; assay type: functional; how it was run: as §1
Escherichia coli [10] = assay: Antibacterial activity against Escherichia coli ATCC 25922 after 18 to 20 hrs by microbroth dilution method; assay type: functional; how it was run: as §1
[11] = Toxicity in human erythrocytes assessed as hemolysis at 24 uM after 40 mins; assay type: cell-based, Erythrocyte; conditions: read-out: Activity; how it was run: as §2
Candida albicans = assay: Antifungal activity against Candida albicans ATCC 10231 after 18 to 20 hrs by microbroth dilution method; assay type: functional; how it was run: as §3
Enterococcus faecalis = assay: Antibacterial activity against Enterococcus faecalis ATCC 29212 after 18 to 20 hrs by microbroth dilution method; assay type: functional; how it was run: as §1
[12] = Toxicity in human erythrocytes assessed as hemolysis at 6 uM after 40 mins; assay type: cell-based, Erythrocyte; conditions: read-out: Activity; how it was run: as §2
Staphylococcus aureus [13] = assay: Antibacterial activity against Staphylococcus aureus ATCC 25923 after 18 to 20 hrs by microbroth dilution method; assay type: functional; how it was run: as §1
[14] = Toxicity in human erythrocytes assessed as hemolysis at 3 uM after 40 mins; assay type: cell-based, Erythrocyte; conditions: read-out: Activity; how it was run: as §2

Compound | MIC (Staphylococcus capitis) | hemolysis at 40 min, 12 µM [1] | MIC [2] | MIC (Streptococcus pyogenes) | MIC [3] | MIC (Saccharomyces cerevisiae) | MIC (Staphylococcus aureus [4]) | MIC (Acinetobacter junii) | MIC (Pseudomonas syringae) | MIC (Escherichia coli [5]) | hemolysis at 40 min, 1.5 µM [6] | MIC (Pseudomonas aeruginosa [7]) | MIC (Acinetobacter baumannii) | MIC [8] | MIC (Pseudomonas aeruginosa [9]) | MIC (Priestia megaterium) | MIC (Escherichia coli [10]) | hemolysis at 40 min, 24 µM [11] | MIC (Candida albicans) | MIC (Enterococcus faecalis) | also measured
CC[C@H](C)[C@H](NC(=O)[C@H](CCCNC(=N)N)NC(=O)CNC(=O)[C@H](CC(C)C)NC(=O)[C@H](Cc1ccccc1)NC(=O)[C@H](CCCNC(=N)N)NC(=O)[C@H](CO)NC(=O)[C@H](Cc1ccccc1)NC(=O)[C@H](Cc1c[nH]c2ccccc12)NC(=O)[C@H](CCCNC(=N)N)NC(=O)[C@@H](NC(=O)[C@@H](N)Cc1ccccc1)C(C)C)C(=O)N[C@@H](CC(C)C)C(N)=O (H-FVRWFSRFLGRIL-NH2) | 6 µM (≈ 10.2 µg/mL) | 92% | 6 µM (≈ 10.2 µg/mL) | 3 µM (≈ 5.09 µg/mL) | 12 µM (≈ 20.4 µg/mL) | 24 µM (≈ 40.7 µg/mL) | 6 µM (≈ 10.2 µg/mL) | 12 µM (≈ 20.4 µg/mL) | 6 µM (≈ 10.2 µg/mL) | 24 µM (≈ 40.7 µg/mL) | 6% | 24 µM (≈ 40.7 µg/mL) | 6 µM (≈ 10.2 µg/mL) | 6 µM (≈ 10.2 µg/mL) | 24 µM (≈ 40.7 µg/mL) | 3 µM (≈ 5.09 µg/mL) | 48 µM (≈ 81.4 µg/mL) | 100% | 24 µM (≈ 40.7 µg/mL) | 24 µM (≈ 40.7 µg/mL) | hemolysis at 40 min, 6 µM [12]: 43%; MIC (Staphylococcus aureus [13]): 6 µM (≈ 10.2 µg/mL); hemolysis at 40 min, 3 µM [14]: 14%
CC(C)C[C@H](NC(=O)[C@H](CC(C)C)NC(=O)[C@H](CCCNC(=N)N)NC(=O)CNC(=O)[C@H](CC(C)C)NC(=O)[C@H](CC(C)C)NC(=O)[C@H](CCCCN)NC(=O)[C@H](CO)NC(=O)[C@H](CC(C)C)NC(=O)[C@H](Cc1c[nH]c2ccccc12)NC(=O)[C@H](CCC(N)=O)NC(=O)[C@H](CC(C)C)NC(=O)[C@@H](N)CC(C)C)C(N)=O (H-LLQWLSKLLGRLL-NH2) | 1.5 µM (≈ 2.33 µg/mL) | 73% | 1.5 µM (≈ 2.33 µg/mL) | 6 µM (≈ 9.31 µg/mL) | 3 µM (≈ 4.66 µg/mL) | 3 µM (≈ 4.66 µg/mL) | 1.5 µM (≈ 2.33 µg/mL) | 24 µM (≈ 37.2 µg/mL) | 6 µM (≈ 9.31 µg/mL) | 12 µM (≈ 18.6 µg/mL) | 4% | 12 µM (≈ 18.6 µg/mL) | 12 µM (≈ 18.6 µg/mL) | 3 µM (≈ 4.66 µg/mL) | 24 µM (≈ 37.2 µg/mL) | 1.5 µM (≈ 2.33 µg/mL) | 6 µM (≈ 9.31 µg/mL) | 100% | 6 µM (≈ 9.31 µg/mL) | 3 µM (≈ 4.66 µg/mL) | hemolysis at 40 min, 6 µM [12]: 25%; MIC (Staphylococcus aureus [13]): 3 µM (≈ 4.66 µg/mL); hemolysis at 40 min, 3 µM [14]: 9%
CC[C@H](C)[C@H](NC(=O)[C@H](CCCNC(=N)N)NC(=O)CNC(=O)[C@H](CC(C)C)NC(=O)[C@H](Cc1ccccc1)NC(=O)[C@H](CCCNC(=N)N)NC(=O)[C@H](CO)NC(=O)[C@H](Cc1ccccc1)NC(=O)[C@H](Cc1c[nH]c2ccccc12)NC(=O)[C@H](CCC(N)=O)NC(=O)[C@@H](NC(=O)[C@@H](N)Cc1ccccc1)C(C)C)C(=O)N[C@@H](CC(C)C)C(N)=O (H-FVQWFSRFLGRIL-NH2) | 6 µM (≈ 10 µg/mL) | 90% | 6 µM (≈ 10 µg/mL) | 6 µM (≈ 10 µg/mL) | 6 µM (≈ 10 µg/mL) | 12 µM (≈ 20 µg/mL) | 6 µM (≈ 10 µg/mL) | 6 µM (≈ 10 µg/mL) | 12 µM (≈ 20 µg/mL) | 48 µM (≈ 80.1 µg/mL) | 4% | 24 µM (≈ 40 µg/mL) | 6 µM (≈ 10 µg/mL) | 6 µM (≈ 10 µg/mL) | 48 µM (≈ 80.1 µg/mL) | 6 µM (≈ 10 µg/mL) | 12 µM (≈ 20 µg/mL) | 98% | 12 µM (≈ 20 µg/mL) | 12 µM (≈ 20 µg/mL) | hemolysis at 40 min, 6 µM [12]: 29%; MIC (Staphylococcus aureus [13]): 6 µM (≈ 10 µg/mL); hemolysis at 40 min, 3 µM [14]: 9%
CC[C@H](C)[C@H](NC(=O)[C@H](CCCNC(=N)N)NC(=O)CNC(=O)[C@H](CC(C)C)NC(=O)[C@H](Cc1ccccc1)NC(=O)[C@H](CCCCN)NC(=O)[C@H](CO)NC(=O)[C@H](Cc1ccccc1)NC(=O)[C@H](Cc1c[nH]c2ccccc12)NC(=O)[C@H](CCCNC(=N)N)NC(=O)[C@@H](NC(=O)[C@@H](N)Cc1ccccc1)C(C)C)C(=O)N[C@@H](CC(C)C)C(N)=O (H-FVRWFSKFLGRIL-NH2) | 3 µM (≈ 5 µg/mL) | 100% | 3 µM (≈ 5 µg/mL) | 3 µM (≈ 5 µg/mL) | 12 µM (≈ 20 µg/mL) | 24 µM (≈ 40 µg/mL) | 6 µM (≈ 10 µg/mL) | 3 µM (≈ 5 µg/mL) | 6 µM (≈ 10 µg/mL) | 12 µM (≈ 20 µg/mL) | 7% | 12 µM (≈ 20 µg/mL) | 6 µM (≈ 10 µg/mL) | 3 µM (≈ 5 µg/mL) | 24 µM (≈ 40 µg/mL) | 3 µM (≈ 5 µg/mL) | 24 µM (≈ 40 µg/mL) | 100% | 12 µM (≈ 20 µg/mL) | 12 µM (≈ 20 µg/mL) | hemolysis at 40 min, 6 µM [12]: 52%; MIC (Staphylococcus aureus [13]): 6 µM (≈ 10 µg/mL); hemolysis at 40 min, 3 µM [14]: 20%
CC[C@H](C)[C@H](NC(=O)[C@H](CCCNC(=N)N)NC(=O)[C@@H]1CCCN1C(=O)[C@H](CC(C)C)NC(=O)[C@H](Cc1ccccc1)NC(=O)[C@H](CCCCN)NC(=O)[C@H](CO)NC(=O)[C@H](Cc1ccccc1)NC(=O)[C@H](Cc1c[nH]c2ccccc12)NC(=O)[C@@H]1CCCN1C(=O)[C@@H](NC(=O)[C@@H](N)Cc1ccccc1)C(C)C)C(=O)N[C@@H](CC(C)C)C(N)=O | 12 µM (≈ 19.8 µg/mL) | 5% | 12 µM (≈ 19.8 µg/mL) | 12 µM (≈ 19.8 µg/mL) | 12 µM (≈ 19.8 µg/mL) | 12 µM (≈ 19.8 µg/mL) | 24 µM (≈ 39.6 µg/mL) | 12 µM (≈ 19.8 µg/mL) | 24 µM (≈ 39.6 µg/mL) | 24 µM (≈ 39.6 µg/mL) | 2% | > 48 µM | 48 µM (≈ 79.2 µg/mL) | 24 µM (≈ 39.6 µg/mL) | > 48 µM | 3 µM (≈ 4.95 µg/mL) | 48 µM (≈ 79.2 µg/mL) | 5% | 12 µM (≈ 19.8 µg/mL) | 48 µM (≈ 79.2 µg/mL) | hemolysis at 40 min, 6 µM [12]: 4.5%; MIC (Staphylococcus aureus [13]): 24 µM (≈ 39.6 µg/mL); hemolysis at 40 min, 3 µM [14]: 2%
